Data: ChEMBL document CHEMBL1130204, “3 alpha-Hydroxy-3 beta-(phenylethynyl)-5 beta-pregnan-20-ones: synthesis and pharmacological activity of neuroactive steroids with high affinity for GABAA receptors” (J Med Chem, 1997)

Legend:
Rattus norvegicus = organism: Rattus norvegicus; test: The maximum inhibitory potency was calculated by fitting [35S]TBPS inhibition data to a sigmoid function (rat brain cortical P2 membranes); type: functional
How it was run: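 Rat cortical P2 membranes washed in 200 mM NaCl/50 mM Na-K phosphate pH 7.4, incubated 90 min at room temperature with 2 nM [35S]TBPS, 5 µM GABA and test drug in DMSO (final 0.5%). Nonspecific binding defined with 2 µM unlabeled TBPS. Filtration, scintillation counting. Fits to one- or two-component, full or partial inhibition models chosen by F-test; IC50 and Imax as mean ± SEM of individual experiments.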

Mus musculus = test: Percent of animals (n=8) not exhibiting PTZ-induced ( Pentylentetrazol protection) seizures 10 min following a 10 mg/kg ip dose of steroid.; type: functional; conditions: route intraperitoneal
How it was run: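 Male NSA mice (15-20 g), n = 8. […] Mice watched 30 min for clonic seizure (forelimb clonus ≥3 s). Read-out is the percent of mice protected.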

[1] = biological target: GABA-A receptor; anion channel; test: In vitro inhibition of [35S]TBPS binding to gamma-aminobutyric-acid A receptor in rat brain cortical membranes in the presence of 5 uM GABA.; type: cell membranes, Membrane
How it was run: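 Rat cortical P2 membranes, washed in 200 mM NaCl/50 mM Na-K phosphate pH 7.4, incubated 90 min at room temperature with 2 nM [35S]TBPS, 5 µM GABA and test drug in DMSO (final 0.5%). Nonspecific binding taken with 2 µM unlabeled TBPS. Filtration, then scintillation counting. Partial vs full and one- vs two-component models chosen by F-test.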

[2] = biological target: T1, GABA-A receptor; alpha-1/beta-2/gamma-2 (Homo sapiens, UniProt P14867+P18507+P47870); test: Steroid potentiation of 5% GABA responses in Xenopus oocytes expressing human alpha-1-beta-2-gamma-2L subunits of GABA-A receptor; type: functional, cell-based, Oocyte
T1 sequence (P14867 whole entry): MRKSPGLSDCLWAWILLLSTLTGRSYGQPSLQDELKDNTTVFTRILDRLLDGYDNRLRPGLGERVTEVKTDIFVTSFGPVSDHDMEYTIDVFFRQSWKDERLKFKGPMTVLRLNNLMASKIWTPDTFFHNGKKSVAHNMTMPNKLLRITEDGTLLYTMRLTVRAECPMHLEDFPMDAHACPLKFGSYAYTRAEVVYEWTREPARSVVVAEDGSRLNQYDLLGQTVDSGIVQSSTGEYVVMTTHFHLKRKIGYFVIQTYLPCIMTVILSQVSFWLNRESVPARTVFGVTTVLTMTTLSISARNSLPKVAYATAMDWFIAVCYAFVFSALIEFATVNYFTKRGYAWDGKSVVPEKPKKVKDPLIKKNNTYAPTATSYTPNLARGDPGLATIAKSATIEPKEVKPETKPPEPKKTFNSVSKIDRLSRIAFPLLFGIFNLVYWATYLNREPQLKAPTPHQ
T1 sequence (P47870 whole entry): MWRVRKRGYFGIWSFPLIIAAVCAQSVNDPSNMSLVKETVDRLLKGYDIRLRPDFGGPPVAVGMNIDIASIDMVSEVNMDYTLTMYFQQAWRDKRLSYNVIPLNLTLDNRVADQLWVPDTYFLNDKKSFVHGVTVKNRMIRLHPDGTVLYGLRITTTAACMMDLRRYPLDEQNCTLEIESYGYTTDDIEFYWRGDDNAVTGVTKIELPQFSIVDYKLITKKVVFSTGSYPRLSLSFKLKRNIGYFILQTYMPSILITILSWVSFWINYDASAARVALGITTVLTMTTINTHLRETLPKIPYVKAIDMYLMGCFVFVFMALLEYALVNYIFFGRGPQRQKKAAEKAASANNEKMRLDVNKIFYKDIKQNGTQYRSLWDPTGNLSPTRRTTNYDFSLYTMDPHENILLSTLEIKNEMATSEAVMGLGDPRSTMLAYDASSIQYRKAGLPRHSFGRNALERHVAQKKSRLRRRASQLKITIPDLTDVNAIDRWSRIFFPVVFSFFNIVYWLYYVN
T1 sequence (P18507 whole entry): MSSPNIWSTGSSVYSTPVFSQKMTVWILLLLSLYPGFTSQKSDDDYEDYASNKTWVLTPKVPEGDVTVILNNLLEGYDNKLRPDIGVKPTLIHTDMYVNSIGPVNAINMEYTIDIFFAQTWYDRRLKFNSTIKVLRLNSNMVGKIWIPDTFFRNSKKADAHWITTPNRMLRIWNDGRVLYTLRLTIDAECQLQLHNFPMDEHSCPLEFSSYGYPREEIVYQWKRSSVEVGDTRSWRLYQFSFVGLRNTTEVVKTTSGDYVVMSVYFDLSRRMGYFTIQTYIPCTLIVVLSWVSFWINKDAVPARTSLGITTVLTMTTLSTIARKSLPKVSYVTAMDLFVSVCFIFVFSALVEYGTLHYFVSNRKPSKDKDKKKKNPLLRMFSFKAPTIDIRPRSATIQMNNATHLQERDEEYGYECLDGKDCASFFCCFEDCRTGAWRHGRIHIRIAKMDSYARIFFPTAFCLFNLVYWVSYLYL
How it was run: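 Xenopus oocytes injected with α1, β2, γ2L cRNAs (~1 ng each). Two-electrode voltage clamp at -70 mV in frog Ringer's, pH 7.4. GABA set to give about 5% of the maximal (1 mM GABA) current. Steroid stocks in DMSO diluted into Ringer's, DMSO 0.3%. Modulation is potentiation plus any direct steroid current, fitted to a four-parameter logistic. Mean ± SEM.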

[3] = biological target: GABA-A receptor; alpha-1/beta-2/gamma-2 (Homo sapiens) (UniProt P14867+P47870+P18507); test: Efficacy as fractional response (FR) relative to GABA maximum current elicited in the Xenopus oocytes; type: functional, cell-based; conditions: Oocyte
How it was run: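 Xenopus oocytes expressing α1β2γ2L GABAA receptors (~1 ng each cRNA), two-electrode voltage clamp at -70 mV in frog Ringer's pH 7.4. GABA set to give ~5% of maximal current (1 mM GABA). Steroid co-applied with 0.3% DMSO. Response taken as potentiation plus any direct current, expressed as a fraction of GABA maximum, fit to a four-parameter logistic.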

[4] = Slope value was determined

SMILES	Imax (Rattus norvegicus) [%]	PTZ protection (Mus musculus) [%]	IC50 [1] [nM]	EC50 [2] [nM]	Efficacy [3]	Slope [4]
CC(=O)[C@H]1CC[C@H]2[C@@H]3CC[C@@H]4C[C@@](O)(C#Cc5ccc(C(=O)c6ccccc6)cc5)CC[C@]4(C)[C@H]3CC[C@]12C	96	38	55			
CC(=O)[C@H]1CC[C@H]2[C@@H]3CC[C@@H]4C[C@@](O)(C#Cc5cccc(O)c5)CC[C@]4(C)[C@H]3CC[C@]12C	100	0	420			
CC(=O)[C@H]1CC[C@H]2[C@@H]3CC[C@@H]4C[C@@](O)(C#Cc5ccc(O)cc5)CC[C@]4(C)[C@H]3CC[C@]12C	100	0	2300	> 1000		
CC(=O)[C@H]1CC[C@H]2[C@@H]3CC[C@@H]4C[C@@](O)(Cc5ccccc5)CC[C@]4(C)[C@H]3CC[C@]12C	101	38	110			
CC(=O)[C@H]1CC[C@H]2[C@@H]3CC[C@@H]4C[C@@](O)(c5ccccc5)CC[C@]4(C)[C@H]3CC[C@]12C	89	25	380			
CC(=O)[C@H]1CC[C@H]2[C@@H]3CC[C@@H]4C[C@@](O)(CCc5ccccc5)CC[C@]4(C)[C@H]3CC[C@]12C	102	0	150			
CC(=O)[C@H]1CC[C@H]2[C@@H]3CC[C@@H]4C[C@@](O)(C#Cc5ccc(C)cc5)CC[C@]4(C)[C@H]3CC[C@]12C	84	50	83			
CC(=O)[C@H]1CC[C@H]2[C@@H]3CC[C@@H]4C[C@@](O)(CCCc5ccccc5)CC[C@]4(C)[C@H]3CC[C@]12C	91	13	190			
C#C[C@@]1(O)CC[C@@]2(C)[C@H](CC[C@@H]3[C@@H]2CC[C@]2(C)[C@@H](C(C)=O)CC[C@@H]32)C1			39			
COc1ccccc1C#C[C@@]1(O)CC[C@@]2(C)[C@H](CC[C@@H]3[C@@H]2CC[C@]2(C)[C@@H](C(C)=O)CC[C@@H]32)C1	89	0	170			
COc1ccc(C#C[C@@]2(O)CC[C@@]3(C)[C@H](CC[C@@H]4[C@@H]3CC[C@]3(C)[C@@H](C(C)=O)CC[C@@H]43)C2)cc1	84	25	42			
CCOC(=O)c1ccc(C#C[C@@]2(O)CC[C@H]3[C@H](CC[C@@H]4[C@@H]3CC[C@]3(C)[C@@H](C(C)=O)CC[C@@H]43)C2)cc1	94	13	26			
CC(=O)[C@H]1CC[C@H]2[C@@H]3CC[C@@H]4C[C@@](O)(C#Cc5ccc(C(N)=O)cc5)CC[C@]4(C)[C@H]3CC[C@]12C	96	13	1800			
CCN(CC)C(=O)c1ccc(C#C[C@@]2(O)CC[C@@]3(C)[C@H](CC[C@@H]4[C@@H]3CC[C@]3(C)[C@@H](C(C)=O)CC[C@@H]43)C2)cc1	91	13	93			
CC(=O)[C@H]1CC[C@H]2[C@@H]3CC[C@@H]4C[C@@](O)(C#Cc5ccc(C#N)cc5)CC[C@]4(C)[C@H]3CC[C@]12C	85	44	60			
CC(=O)[C@H]1CC[C@H]2[C@@H]3CC[C@@H]4C[C@@](O)(C#Cc5ccc(N(C)C)cc5)CC[C@]4(C)[C@H]3CC[C@]12C	78	50	40	18	0.76	1.1
CCOC(=O)c1ccc(C#C[C@@]2(O)CC[C@@]3(C)[C@H](CC[C@@H]4[C@@H]3CC[C@]3(C)[C@@H](C(C)=O)CC[C@@H]43)C2)cc1	97	19	12			
CC(=O)[C@H]1CC[C@H]2[C@@H]3CC[C@@H]4C[C@@](O)(C#Cc5ccc6c(c5)OCO6)CC[C@]4(C)[C@H]3CC[C@]12C	93	13	68			
CC(=O)[C@H]1CC[C@H]2[C@@H]3CC[C@@H]4C[C@](C)(O)CC[C@]4(C)[C@H]3CC[C@]12C			37			
CC(=O)[C@H]1CC[C@H]2[C@@H]3CC[C@@H]4C[C@@](O)(C#Cc5ccc(Cl)cc5)CC[C@]4(C)[C@H]3CC[C@]12C	88	0	70			
CC(=O)[C@H]1CC[C@H]2[C@@H]3CC[C@@H]4C[C@@](O)(C#Cc5ccc(C(F)(F)F)cc5)CC[C@]4(C)[C@H]3CC[C@]12C	88	0	56			
CC(=O)[C@H]1CC[C@H]2[C@@H]3CC[C@@H]4C[C@@](O)(C#Cc5ccc(-c6ccccc6)cc5)CC[C@]4(C)[C@H]3CC[C@]12C	90	0	54			
COc1ccc(C#C[C@@]2(O)CC[C@@]3(C)[C@H](CC[C@@H]4[C@@H]3CC[C@]3(C)[C@@H](C(C)=O)CC[C@@H]43)C2)cc1OC	102	13	290			
CC(=O)[C@H]1CC[C@H]2[C@@H]3CC[C@@H]4C[C@@](O)(C#Cc5ccccc5)CC[C@]4(C)[C@H]3CC[C@]12C	100	25	100			
CC(=O)[C@H]1CC[C@H]2[C@@H]3CC[C@@H]4C[C@@](O)(C#Cc5ccc([N+](=O)[O-])cc5)CC[C@]4(C)[C@H]3CC[C@]12C	98	13	42			
